Laboratory results as given in ChEMBL document CHEMBL4689842, “EUbOPEN Chemogenomics Library wave 1” (2021).

System: Fibroblast
Experiment: Multiplex assay against human fibroblast
Format: toxicity, cell-based
How it was run: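 Cells were classed with CellPathfinder machine-learning gating, first as Hoechst high-intensity objects or normal cells, then (normal cells) as healthy, pyknosed or fragmented nuclei, and finally (pyknosed cells) as mitotic or apoptotic. Staining of live cells at seeding used Hoechst33342, BioTracker Green Microtubule Cytoskeleton Dye, MitoTracker Red and Annexin V Alexa Fluor 680, with imaging on a CQ1 microscope at 37°C and 5% CO2 after compound addition. Tubulin, mitochondrial-mass and membrane-permeability phenotypes are per cents of healthy-nucleus cells.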

[1] = 12 h, 1 µM, compound concentration 1 uM, replicate 1
[2] = 12 h, 1 µM, compound concentration 1 uM, replicate 2
[3] = 12 h, 10 µM, compound concentration 10 uM, replicate 1
[4] = 12 h, 10 µM, compound concentration 10 uM, replicate 2
[5] = 24 h, 1 µM, compound concentration 1 uM, replicate 1
[6] = 24 h, 1 µM, compound concentration 1 uM, replicate 2
[7] = 24 h, 10 µM, compound concentration 10 uM, replicate 1
[8] = 24 h, 10 µM, compound concentration 10 uM, replicate 2
[9] = 48 h, 1 µM, compound concentration 1 uM, replicate 1
[10] = 48 h, 1 µM, compound concentration 1 uM, replicate 2
[11] = 48 h, 10 µM, compound concentration 10 uM, replicate 1
[12] = 48 h, 10 µM, compound concentration 10 uM, replicate 2

Cc1cc(C)c(S(=O)(=O)N(Cc2ccc(-c3cccc(S(C)(=O)=O)c3)cc2)Cc2ccc(C(F)(F)F)o2)c(C)c1
Population Apoptotic (%) [1]: 68%
Population Fragmented Nuclei (%) [1]: 20%
Population Healthy Nuclei (%) [1]: 45%
Population Hoechst High Intensity Objects (%) [1]: 8%
Population Membrane Permeable-Phenotype (%) [1]: 19%
Population Mitochondria Different-Phenotype (%) [1]: 8%
Population Mitotic Cells (%) [1]: 32%
Population Normal (%) [1]: 91%
Population Pyknosed Nuclei (%) [1]: 34%
Population Tubulin-Different-Phenotype (%) [1]: 55%
Total Cell Count [1]: 161
Population Apoptotic (%) [2]: 66%
Population Fragmented Nuclei (%) [2]: 15%
Population Healthy Nuclei (%) [2]: 80%
Population Hoechst High Intensity Objects (%) [2]: 6%
Population Membrane Permeable-Phenotype (%) [2]: 3%
Population Mitochondria Different-Phenotype (%) [2]: 21%
Population Mitotic Cells (%) [2]: 33%
Population Normal (%) [2]: 93%
Population Pyknosed Nuclei (%) [2]: 3%
Population Tubulin-Different-Phenotype (%) [2]: 27%
Total Cell Count [2]: 72
Population Apoptotic (%) [3]: 51%
Population Fragmented Nuclei (%) [3]: 40%
Population Healthy Nuclei (%) [3]: 27%
Population Hoechst High Intensity Objects (%) [3]: 45%
Population Membrane Permeable-Phenotype (%) [3]: 25%
Population Mitochondria Different-Phenotype (%) [3]: 7%
Population Mitotic Cells (%) [3]: 48%
Population Normal (%) [3]: 54%
Population Pyknosed Nuclei (%) [3]: 31%
Population Tubulin-Different-Phenotype (%) [3]: 74%
Total Cell Count [3]: 179
Population Apoptotic (%) [4]: 0%
Population Fragmented Nuclei (%) [4]: 14%
Population Healthy Nuclei (%) [4]: 77%
Population Hoechst High Intensity Objects (%) [4]: 22%
Population Membrane Permeable-Phenotype (%) [4]: 3%
Population Mitochondria Different-Phenotype (%) [4]: 3%
Population Mitotic Cells (%) [4]: 100%
Population Normal (%) [4]: 77%
Population Pyknosed Nuclei (%) [4]: 8%
Population Tubulin-Different-Phenotype (%) [4]: 11%
Total Cell Count [4]: 81
Population Apoptotic (%) [5]: 45%
Population Fragmented Nuclei (%) [5]: 21%
Population Healthy Nuclei (%) [5]: 64%
Population Hoechst High Intensity Objects (%) [5]: 9%
Population Membrane Permeable-Phenotype (%) [5]: 25%
Population Mitochondria Different-Phenotype (%) [5]: 6%
Population Mitotic Cells (%) [5]: 54%
Population Normal (%) [5]: 90%
Population Pyknosed Nuclei (%) [5]: 14%
Population Tubulin-Different-Phenotype (%) [5]: 58%
Total Cell Count [5]: 171
Population Apoptotic (%) [6]: 0%
Population Fragmented Nuclei (%) [6]: 14%
Population Healthy Nuclei (%) [6]: 80%
Population Hoechst High Intensity Objects (%) [6]: 1%
Population Membrane Permeable-Phenotype (%) [6]: 5%
Population Mitochondria Different-Phenotype (%) [6]: 18%
Population Mitotic Cells (%) [6]: 100%
Population Normal (%) [6]: 98%
Population Pyknosed Nuclei (%) [6]: 5%
Population Tubulin-Different-Phenotype (%) [6]: 32%
Total Cell Count [6]: 86
Population Apoptotic (%) [7]: 77%
Population Fragmented Nuclei (%) [7]: 34%
Population Healthy Nuclei (%) [7]: 46%
Population Hoechst High Intensity Objects (%) [7]: 42%
Population Membrane Permeable-Phenotype (%) [7]: 31%
Population Mitochondria Different-Phenotype (%) [7]: 18%
Population Mitotic Cells (%) [7]: 22%
Population Normal (%) [7]: 57%
Population Pyknosed Nuclei (%) [7]: 18%
Population Tubulin-Different-Phenotype (%) [7]: 72%
Total Cell Count [7]: 166
Population Apoptotic (%) [8]: 14%
Population Fragmented Nuclei (%) [8]: 15%
Population Healthy Nuclei (%) [8]: 71%
Population Hoechst High Intensity Objects (%) [8]: 10%
Population Membrane Permeable-Phenotype (%) [8]: 5%
Population Mitochondria Different-Phenotype (%) [8]: 10%
Population Mitotic Cells (%) [8]: 85%
Population Normal (%) [8]: 89%
Population Pyknosed Nuclei (%) [8]: 13%
Population Tubulin-Different-Phenotype (%) [8]: 15%
Total Cell Count [8]: 109
Population Apoptotic (%) [9]: 72%
Population Fragmented Nuclei (%) [9]: 30%
Population Healthy Nuclei (%) [9]: 58%
Population Hoechst High Intensity Objects (%) [9]: 8%
Population Membrane Permeable-Phenotype (%) [9]: 16%
Population Mitotic Cells (%) [9]: 27%
Population Normal (%) [9]: 91%
Population Pyknosed Nuclei (%) [9]: 11%
Population Tubulin-Different-Phenotype (%) [9]: 40%
Total Cell Count [9]: 178
Population Apoptotic (%) [10]: 66%
Population Fragmented Nuclei (%) [10]: 17%
Population Healthy Nuclei (%) [10]: 79%
Population Hoechst High Intensity Objects (%) [10]: 10%
Population Membrane Permeable-Phenotype (%) [10]: 18%
Population Mitochondria Different-Phenotype (%) [10]: 2%
Population Mitotic Cells (%) [10]: 33%
Population Normal (%) [10]: 89%
Population Pyknosed Nuclei (%) [10]: 2%
Population Tubulin-Different-Phenotype (%) [10]: 32%
Total Cell Count [10]: 114
Population Apoptotic (%) [11]: 100%
Population Fragmented Nuclei (%) [11]: 47%
Population Healthy Nuclei (%) [11]: 49%
Population Hoechst High Intensity Objects (%) [11]: 40%
Population Membrane Permeable-Phenotype (%) [11]: 45%
Population Mitochondria Different-Phenotype (%) [11]: 3%
Population Mitotic Cells (%) [11]: 0%
Population Normal (%) [11]: 59%
Population Pyknosed Nuclei (%) [11]: 2%
Population Tubulin-Different-Phenotype (%) [11]: 63%
Total Cell Count [11]: 192
Population Fragmented Nuclei (%) [12]: 21%
Population Healthy Nuclei (%) [12]: 77%
Population Hoechst High Intensity Objects (%) [12]: 12%
Population Membrane Permeable-Phenotype (%) [12]: 5%
Population Normal (%) [12]: 87%
Population Pyknosed Nuclei (%) [12]: 1%
Population Tubulin-Different-Phenotype (%) [12]: 22%
Total Cell Count [12]: 86
